Measurements published in ChEMBL document CHEMBL4689842, “EUbOPEN Chemogenomics Library wave 1” (2021).

Assays:
HEK-293T = test: Multiplex assay against HEK293T; type: toxicity, cell-based; settings: human;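 for Population Tubulin-Different-Phenotype (%): share of the cells with healthy nuclei that show this phenotype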
Summary of the method: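 Values for tubulin, mitochondrial-mass and membrane-permeability phenotypes are per cents of cells with healthy nuclei. These cells were identified by CellPathfinder machine-learning gating of live cells that had been stained at seeding with Hoechst33342, BioTracker Green Microtubule Cytoskeleton Dye, MitoTracker Red and Annexin V Alexa Fluor 680 and imaged on a CQ1 microscope at 37°C and 5% CO2 after compound addition. The gating first set Hoechst high-intensity objects apart from normal cells, then split normal cells into healthy, pyknosed or fragmented nuclei, and pyknosed cells into mitotic or apoptotic.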

Fibroblast = test: Incucyte cell viability with human fibroblast; type: toxicity, cell-based; settings: 10 µM, compound concentration 10 uM; note: filed as whole numbers so only -1 and 0 and 1 occur
[1] = 12 h, 1 µM, compound concentration 1 uM, replicate 1
[2] = 12 h, 1 µM, compound concentration 1 uM, replicate 2
[3] = 12 h, 10 µM, compound concentration 10 uM, replicate 1
[4] = 12 h, 10 µM, compound concentration 10 uM, replicate 2
[5] = 24 h, 1 µM, compound concentration 1 uM, replicate 1
[6] = 24 h, 1 µM, compound concentration 1 uM, replicate 2
[7] = 24 h, 10 µM, compound concentration 10 uM, replicate 1
[8] = 24 h, 10 µM, compound concentration 10 uM, replicate 2
[9] = 48 h, 1 µM, compound concentration 1 uM, replicate 1
[10] = 48 h, 1 µM, compound concentration 1 uM, replicate 2
[11] = 48 h, 10 µM, compound concentration 10 uM, replicate 1
[12] = 48 h, 10 µM, compound concentration 10 uM, replicate 2

Cc1ccc(S(=O)(=O)NC2c3ccccc3Oc3ccccc32)cc1
Population Apoptotic (%) (HEK-293T; [1]): 46%
Population Fragmented Nuclei (%) (HEK-293T; [1]): 11%
Population Healthy Nuclei (%) (HEK-293T; [1]): 44%
Population Hoechst High Intensity Objects (%) (HEK-293T; [1]): 11%
Population Membrane Permeable-Phenotype (%) (HEK-293T; [1]): 2%
Population Mitochondria Different-Phenotype (%) (HEK-293T; [1]): 64%
Population Mitotic Cells (%) (HEK-293T; [1]): 53%
Population Normal (%) (HEK-293T; [1]): 88%
Population Pyknosed Nuclei (%) (HEK-293T; [1]): 44%
Population Tubulin-Different-Phenotype (%) (HEK-293T; [1]): 27%
Total Cell Count (HEK-293T; [1]): 362
Population Apoptotic (%) (HEK-293T; [2]): 21%
Population Fragmented Nuclei (%) (HEK-293T; [2]): 5%
Population Healthy Nuclei (%) (HEK-293T; [2]): 49%
Population Hoechst High Intensity Objects (%) (HEK-293T; [2]): 2%
Population Membrane Permeable-Phenotype (%) (HEK-293T; [2]): 17%
Population Mitochondria Different-Phenotype (%) (HEK-293T; [2]): 9%
Population Mitotic Cells (%) (HEK-293T; [2]): 78%
Population Normal (%) (HEK-293T; [2]): 97%
Population Pyknosed Nuclei (%) (HEK-293T; [2]): 45%
Population Tubulin-Different-Phenotype (%) (HEK-293T; [2]): 22%
Total Cell Count (HEK-293T; [2]): 179
Population Apoptotic (%) (HEK-293T; [3]): 59%
Population Fragmented Nuclei (%) (HEK-293T; [3]): 32%
Population Healthy Nuclei (%) (HEK-293T; [3]): 37%
Population Hoechst High Intensity Objects (%) (HEK-293T; [3]): 11%
Population Membrane Permeable-Phenotype (%) (HEK-293T; [3]): 3%
Population Mitochondria Different-Phenotype (%) (HEK-293T; [3]): 86%
Population Mitotic Cells (%) (HEK-293T; [3]): 40%
Population Normal (%) (HEK-293T; [3]): 88%
Population Pyknosed Nuclei (%) (HEK-293T; [3]): 30%
Population Tubulin-Different-Phenotype (%) (HEK-293T; [3]): 74%
Total Cell Count (HEK-293T; [3]): 398
Population Apoptotic (%) (HEK-293T; [4]): 16%
Population Fragmented Nuclei (%) (HEK-293T; [4]): 33%
Population Healthy Nuclei (%) (HEK-293T; [4]): 34%
Population Hoechst High Intensity Objects (%) (HEK-293T; [4]): 5%
Population Membrane Permeable-Phenotype (%) (HEK-293T; [4]): 12%
Population Mitochondria Different-Phenotype (%) (HEK-293T; [4]): 33%
Population Mitotic Cells (%) (HEK-293T; [4]): 83%
Population Normal (%) (HEK-293T; [4]): 94%
Population Pyknosed Nuclei (%) (HEK-293T; [4]): 31%
Population Tubulin-Different-Phenotype (%) (HEK-293T; [4]): 49%
Total Cell Count (HEK-293T; [4]): 307
Population Apoptotic (%) (HEK-293T; [5]): 41%
Population Fragmented Nuclei (%) (HEK-293T; [5]): 10%
Population Healthy Nuclei (%) (HEK-293T; [5]): 47%
Population Hoechst High Intensity Objects (%) (HEK-293T; [5]): 13%
Population Membrane Permeable-Phenotype (%) (HEK-293T; [5]): 4%
Population Mitochondria Different-Phenotype (%) (HEK-293T; [5]): 55%
Population Mitotic Cells (%) (HEK-293T; [5]): 58%
Population Normal (%) (HEK-293T; [5]): 86%
Population Pyknosed Nuclei (%) (HEK-293T; [5]): 41%
Population Tubulin-Different-Phenotype (%) (HEK-293T; [5]): 41%
Total Cell Count (HEK-293T; [5]): 392
Population Apoptotic (%) (HEK-293T; [6]): 22%
Population Fragmented Nuclei (%) (HEK-293T; [6]): 8%
Population Healthy Nuclei (%) (HEK-293T; [6]): 55%
Population Hoechst High Intensity Objects (%) (HEK-293T; [6]): 1%
Population Membrane Permeable-Phenotype (%) (HEK-293T; [6]): 23%
Population Mitochondria Different-Phenotype (%) (HEK-293T; [6]): 12%
Population Mitotic Cells (%) (HEK-293T; [6]): 77%
Population Normal (%) (HEK-293T; [6]): 98%
Population Pyknosed Nuclei (%) (HEK-293T; [6]): 36%
Population Tubulin-Different-Phenotype (%) (HEK-293T; [6]): 29%
Total Cell Count (HEK-293T; [6]): 239
Population Apoptotic (%) (HEK-293T; [7]): 55%
Population Fragmented Nuclei (%) (HEK-293T; [7]): 13%
Population Healthy Nuclei (%) (HEK-293T; [7]): 55%
Population Hoechst High Intensity Objects (%) (HEK-293T; [7]): 10%
Population Membrane Permeable-Phenotype (%) (HEK-293T; [7]): 7%
Population Mitochondria Different-Phenotype (%) (HEK-293T; [7]): 68%
Population Mitotic Cells (%) (HEK-293T; [7]): 45%
Population Normal (%) (HEK-293T; [7]): 89%
Population Pyknosed Nuclei (%) (HEK-293T; [7]): 30%
Population Tubulin-Different-Phenotype (%) (HEK-293T; [7]): 55%
Total Cell Count (HEK-293T; [7]): 362
Population Apoptotic (%) (HEK-293T; [8]): 17%
Population Fragmented Nuclei (%) (HEK-293T; [8]): 11%
Population Healthy Nuclei (%) (HEK-293T; [8]): 52%
Population Hoechst High Intensity Objects (%) (HEK-293T; [8]): 3%
Population Membrane Permeable-Phenotype (%) (HEK-293T; [8]): 9%
Population Mitochondria Different-Phenotype (%) (HEK-293T; [8]): 31%
Population Mitotic Cells (%) (HEK-293T; [8]): 82%
Population Normal (%) (HEK-293T; [8]): 96%
Population Pyknosed Nuclei (%) (HEK-293T; [8]): 36%
Population Tubulin-Different-Phenotype (%) (HEK-293T; [8]): 47%
Total Cell Count (HEK-293T; [8]): 283
Population Apoptotic (%) (HEK-293T; [9]): 34%
Population Fragmented Nuclei (%) (HEK-293T; [9]): 18%
Population Healthy Nuclei (%) (HEK-293T; [9]): 46%
Population Hoechst High Intensity Objects (%) (HEK-293T; [9]): 12%
Population Membrane Permeable-Phenotype (%) (HEK-293T; [9]): 2%
Population Mitochondria Different-Phenotype (%) (HEK-293T; [9]): 26%
Population Mitotic Cells (%) (HEK-293T; [9]): 65%
Population Normal (%) (HEK-293T; [9]): 87%
Population Pyknosed Nuclei (%) (HEK-293T; [9]): 35%
Population Tubulin-Different-Phenotype (%) (HEK-293T; [9]): 28%
Total Cell Count (HEK-293T; [9]): 465
Population Apoptotic (%) (HEK-293T; [10]): 13%
Population Fragmented Nuclei (%) (HEK-293T; [10]): 8%
Population Healthy Nuclei (%) (HEK-293T; [10]): 78%
Population Hoechst High Intensity Objects (%) (HEK-293T; [10]): 3%
Population Membrane Permeable-Phenotype (%) (HEK-293T; [10]): 11%
Population Mitochondria Different-Phenotype (%) (HEK-293T; [10]): 3%
Population Mitotic Cells (%) (HEK-293T; [10]): 86%
Population Normal (%) (HEK-293T; [10]): 96%
Population Pyknosed Nuclei (%) (HEK-293T; [10]): 12%
Total Cell Count (HEK-293T; [10]): 466
Population Apoptotic (%) (HEK-293T; [11]): 36%
Population Fragmented Nuclei (%) (HEK-293T; [11]): 13%
Population Healthy Nuclei (%) (HEK-293T; [11]): 66%
Population Hoechst High Intensity Objects (%) (HEK-293T; [11]): 8%
Population Membrane Permeable-Phenotype (%) (HEK-293T; [11]): 2%
Population Mitochondria Different-Phenotype (%) (HEK-293T; [11]): 27%
Population Mitotic Cells (%) (HEK-293T; [11]): 63%
Population Normal (%) (HEK-293T; [11]): 91%
Population Pyknosed Nuclei (%) (HEK-293T; [11]): 20%
Population Tubulin-Different-Phenotype (%) (HEK-293T; [11]): 38%
Total Cell Count (HEK-293T; [11]): 453
Population Apoptotic (%) (HEK-293T; [12]): 12%
Population Fragmented Nuclei (%) (HEK-293T; [12]): 4%
Population Healthy Nuclei (%) (HEK-293T; [12]): 73%
Population Hoechst High Intensity Objects (%) (HEK-293T; [12]): 2%
Population Membrane Permeable-Phenotype (%) (HEK-293T; [12]): 6%
Population Mitochondria Different-Phenotype (%) (HEK-293T; [12]): 20%
Population Mitotic Cells (%) (HEK-293T; [12]): 87%
Population Normal (%) (HEK-293T; [12]): 97%
Population Pyknosed Nuclei (%) (HEK-293T; [12]): 22%
Population Tubulin-Different-Phenotype (%) (HEK-293T; [12]): 45%
Total Cell Count (HEK-293T; [12]): 374
Growth Rate (Fibroblast; 0 h, replicate number 1, timepoint 0 hours): 0
Growth Rate (Fibroblast; 24 h, replicate number 1, timepoint 24 hours): 1
